What was measured:
[1] = system: Human immunodeficiency virus 2; assay: Antiviral activity against HIV2 ROD infected in human CEM/0 cells assessed as inhibition of virus-induced cytopathicity after 4 to 5 days; type: functional, organism-based; conditions: Human immunodeficiency virus 2, ISOLATE ROD, CCRF-CEM
[2] = system: Human immunodeficiency virus 2; assay: Antiviral activity against HIV2 ROD infected in human CEM/TK- cells assessed as inhibition of virus-induced cytopathicity after 4 to 5 days; type: functional, organism-based; conditions: Human immunodeficiency virus 2, ISOLATE ROD
[3] = Cytotoxicity against human CEM/0 cells; type: cell-based, CCRF-CEM
Method in brief: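 Proliferation of CEM cells measured by Coulter particle counting across a range of compound concentrations. CC50 is the concentration inhibiting cell proliferation by 50%.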

[4] = system: Human immunodeficiency virus 1; assay: Antiviral activity against HIV1 3B infected in human CEM/0 cells assessed as inhibition of virus-induced cytopathicity after 4 to 5 days; type: functional, organism-based; conditions: Human immunodeficiency virus 1, 3B, CCRF-CEM
[5] = system: Moloney murine sarcoma virus; assay: Antiviral activity against murine sarcoma virus infected in murine C3H/3T3 cells assessed as inhibition of virus-induced cell transformation

Structure (SMILES)	EC50 [1] [nM]	EC50 [2] [nM]	EC50 [4] [nM]	EC50 [5] [nM]	CC50 [3] [nM]
COC(=O)[C@H](C)N[P@@](=O)(OC[C@@H]1C=C[C@H](n2cc(C)c(=O)[nH]c2=O)O1)Oc1ccc(OC)cc1	860	1900	1100	5300	235000
COC(=O)[C@H](C)N[P@](=O)(OC[C@@H]1C=C[C@H](n2cc(C)c(=O)[nH]c2=O)O1)Oc1ccccc1C	1100	1900	1300	9800	> 250000
COC(=O)[C@H](C)N[P@@](=O)(OC[C@@H]1C=C[C@H](n2cc(C)c(=O)[nH]c2=O)O1)Oc1cccc2ccccc12	450	250	120	720	107000
COC(=O)[C@H](C)N[P@@](=O)(OC[C@@H]1C=C[C@H](n2cc(C)c(=O)[nH]c2=O)O1)Oc1ccccc1C	1300	2900	1300	4000	> 250000
COC(=O)[C@H](C)N[P@](=O)(OC[C@@H]1C=C[C@H](n2cc(C)c(=O)[nH]c2=O)O1)Oc1ccc(OC)cc1	140	48	150	2000	77000
COC(=O)[C@H](C)N[P@](=O)(OC[C@@H]1C=C[C@H](n2cc(C)c(=O)[nH]c2=O)O1)Oc1cccc2ccccc12	160	130	150	530	70000

Second part, led by results:

EC50 [1] [nM]	EC50 [2] [nM]	EC50 [4] [nM]	EC50 [5] [nM]	Structure (SMILES)	CC50 [3] [nM]
140	32	120	1800	COC(=O)[C@H](C)N[P@](=O)(OC[C@@H]1C=C[C@H](n2cc(C)c(=O)[nH]c2=O)O1)Oc1ccc(C)cc1	79000
750	132000	840	2500	Cc1cn([C@H]2C=C[C@@H](CO)O2)c(=O)[nH]c1=O [STAVUDINE]	> 250000
460	2100	820	1800	COC(=O)[C@H](C)N[P@@](=O)(OC[C@@H]1C=C[C@H](n2cc(C)c(=O)[nH]c2=O)O1)Oc1ccc(C)cc1	> 250000

From ChEMBL document CHEMBL1275367, “Diastereoselective synthesis of aryloxy phosphoramidate prodrugs of 3'-deoxy-2',3'-didehydrothymidine monophosphate” (J Med Chem, 2010)
